Laboratory results as given in ChEMBL document CHEMBL1153954, “Promiscuous aggregate-based inhibitors promote enzyme unfolding” (J Med Chem, 2009).
Calls of active or inactive are those of the source. The calls are words filed in the database; no cut-off is given here.

Biological target: AmpC (Escherichia coli) (UniProt Q83TT7)
Assay: Inhibition of Escherichia coli AmpC assessed as induction of protein unfolding measured by trypsin mediated degradation of compound-AmpC enzyme complex at 250 uM after 15 mins by gel electrophoresis
Outline: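 AmpC β-lactamase (0.5 μM) in 50 mM KPi, pH 7.0, with or without aggregator at 250 μM (1% DMSO final). Trypsin (0.01 or 0.025 mg/mL) added after 5 min. Digestion ran at room temperature for 0 min to 4 h. Samples were boiled 2 min in DTT-containing loading buffer, run on SDS-PAGE, and the β-lactamase band was scored against compound-free enzyme.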

Sequence of AmpC (Escherichia coli) (Q83TT7 as listed by the source): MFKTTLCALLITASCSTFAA

Row | SMILES | Activity
1 | O=S(=O)(O)c1cc(O)c(/N=N/c2ccc3ccccc3c2O)c2ccccc12 | Active
2 | COC(=O)C1=C(C)NC(C)=C(C(=O)OCCN(C)Cc2ccccc2)C1c1cccc([N+](=O)[O-])c1 (configuration not stated) | Active
